Columns and labels:
[1] = Selectivity for human factor 10a over trypsin
Coagulation factor X = Coagulation factor X (Homo sapiens, UniProt P00742); test: Inhibition of human factor 10a
How it was run: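 Inhibition constant (Ki) measured against purified human factor Xa; each value is the average of two independent experiments (n = 2).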

[2] = Selectivity for human factor 10a over thrombin
Plasma = test: Anticoagulant efficacy in human citreated plasma assessed as concentration required to double prothrombin time; format: functional
[3] = Half life in dog; format: ADME, organism-based, Canis lupus familiaris; settings: in vivo
[4] = Oral bioavailability in dog; format: ADME, organism-based, Canis lupus familiaris; settings: in vivo
[5] = Clearance in dog; format: ADME, organism-based, Canis lupus familiaris; settings: in vivo
[6] = Apparent permeability across human Caco-2 cells; format: ADME, cell-based
[7] = Selectivity for human factor 10a over factor 7a

Chain of Coagulation factor X (P00742 41-179 limits assumed): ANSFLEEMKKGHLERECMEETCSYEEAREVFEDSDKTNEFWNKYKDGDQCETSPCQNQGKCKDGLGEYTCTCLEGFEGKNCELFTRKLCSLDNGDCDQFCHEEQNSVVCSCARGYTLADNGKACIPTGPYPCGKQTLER
Chain of Coagulation factor X (P00742 235-488 limits assumed): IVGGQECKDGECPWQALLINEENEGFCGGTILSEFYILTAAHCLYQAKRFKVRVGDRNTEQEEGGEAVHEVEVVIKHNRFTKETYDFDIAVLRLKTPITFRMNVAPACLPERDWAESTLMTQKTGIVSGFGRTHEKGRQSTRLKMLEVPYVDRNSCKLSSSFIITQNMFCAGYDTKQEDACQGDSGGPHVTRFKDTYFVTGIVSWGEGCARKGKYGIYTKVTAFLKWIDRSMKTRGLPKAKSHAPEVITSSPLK

| SMILES | Selectivity ratio [1] | Ki (Coagulation factor X) | Selectivity ratio [2] | PT (Plasma) | half-life [3] | bioavailability [4] | clearance [5] | Papp [6] | Selectivity ratio [7] |
| --- | --- | --- | --- | --- | --- | --- | --- | --- | --- |
| CS(=O)(=O)c1ccccc1-c1ccc(N2CCCC(NS(=O)(=O)c3ccc(-c4ccon4)s3)C2=O)c(F)c1 (configuration not stated) | > 1000 | 26 nM | > 1000 |  |  |  |  |  |  |
| CN(C)CCN(C)C(=O)CN(C1CCCN(c2ccc(-n3ccccc3=O)cc2F)C1=O)S(=O)(=O)c1ccc2cc(Cl)ccc2c1 (configuration not stated) | > 1000 | 0.02 nM | > 1000 | 3.3 µM |  |  |  |  |  |
| CS(=O)(=O)c1ccccc1-c1ccc(N2CCCC(N(CC(=O)O)S(=O)(=O)c3ccc4cc(Cl)ccc4c3)C2=O)c(F)c1 (configuration not stated) | > 1000 | 1 nM | > 1000 | 250 µM |  |  |  |  |  |
| CN(C)Cc1nccn1-c1ccc(N2CCCC(NS(=O)(=O)c3ccc4cc(Cl)ccc4c3)C2=O)c(F)c1 (configuration not stated) | > 1000 | 2.4 nM | > 1000 | 13 µM |  |  |  |  |  |
| CS(=O)(=O)c1ccccc1-c1ccc(N2CCCC(NS(=O)(=O)c3ccc(Cl)s3)C2=O)c(F)c1 (configuration not stated) | > 1000 | 5.3 nM | > 1000 |  |  |  |  |  |  |
| CS(=O)(=O)c1ccccc1-c1ccc(N2CCCC(NS(=O)(=O)c3ccc(F)c(F)c3)C2=O)c(F)c1 (configuration not stated) | > 1000 | 270 nM | > 1000 |  |  |  |  |  |  |
| CS(=O)(=O)c1ccccc1-c1ccc(N2CCCC(NS(=O)(=O)c3ccc4cn[nH]c4c3)C2=O)c(F)c1 (configuration not stated) | > 1000 | 19 nM | > 1000 |  |  |  |  |  |  |
| Cc1c(S(=O)(=O)NC2CCCN(c3ccc(-c4ccccc4S(C)(=O)=O)cc3F)C2=O)sc2ccc(Cl)cc12 (configuration not stated) | > 1000 | 160 nM | > 1000 |  |  |  |  |  |  |
| CS(=O)(=O)c1ccccc1-c1ccc(N2CCCC(NS(=O)(=O)c3ccccc3)C2=O)c(F)c1 (configuration not stated) | > 1000 | 370 nM | > 1000 |  |  |  |  |  |  |
| CS(=O)(=O)c1ccccc1-c1ccc(N2CCCC(NS(=O)(=O)c3ccc(Cl)cc3)C2=O)c(F)c1 (configuration not stated) | > 1000 | 23 nM | > 1000 |  |  |  |  |  |  |
| COC(=O)CN(C1CCCN(c2ccc(-c3ccccc3S(C)(=O)=O)cc2F)C1=O)S(=O)(=O)c1ccc2cc(Cl)ccc2c1 (configuration not stated) | > 1000 | 0.88 nM | > 1000 | 89 µM |  |  |  |  |  |
| O=C1CCCCN1c1ccc(N2CCCC(NS(=O)(=O)c3ccc4cc(Cl)ccc4c3)C2=O)c(F)c1 (configuration not stated) | > 1000 | 10 nM | > 1000 |  |  |  |  |  |  |
| CN(C)CCN(C)C(=O)CN([C@H]1CCCN(c2ccc(-n3ccccc3=O)cc2F)C1=O)S(=O)(=O)c1ccc2cc(Cl)ccc2c1 | > 1000 | 0.016 nM | > 1000 | 1.7 µM | 6.45 h | 4% | 19.8 mL/min/kg |  |  |
| COc1cccc(S(=O)(=O)NC2CCCN(c3ccc(-c4ccccc4S(C)(=O)=O)cc3F)C2=O)c1 (configuration not stated) | > 1000 | 100 nM | > 1000 |  |  |  |  |  |  |
| COc1ccc(C(=O)NC2CCCN(c3ccc(-c4ccccc4S(C)(=O)=O)cc3F)C2=O)cc1 (configuration not stated) | > 1000 | 560 nM | > 1000 |  |  |  |  |  |  |
| CS(=O)(=O)c1ccccc1-c1ccc(N2CCCC(NS(=O)(=O)Cc3ccccc3)C2=O)c(F)c1 (configuration not stated) | > 1000 | 3200 nM | > 1000 |  |  |  |  |  |  |
| CS(=O)(=O)c1ccccc1-c1ccc(N2CCCC(NS(=O)(=O)c3ccc(Cl)c(Cl)c3)C2=O)c(F)c1 (configuration not stated) | > 1000 | 61 nM | > 1000 |  |  |  |  |  |  |
| COc1ccc(S(=O)(=O)NC2CCCN(c3ccc(-c4ccccc4S(C)(=O)=O)cc3F)C2=O)cc1 (configuration not stated) | > 1000 | 53 nM | > 1000 |  |  |  |  |  |  |
| COC(=O)CN(C1CCCN(c2ccc(-n3ccccc3=O)cc2)C1=O)S(=O)(=O)c1cc2ccc(Cl)nc2s1 (configuration not stated) | > 1000 | 0.043 nM | > 1000 | 4.4 µM |  |  |  | 3.5 ×10⁻⁶ cm/s |  |
| CS(=O)(=O)c1ccccc1-c1ccc(N2CCCC(NS(=O)(=O)c3cccc(Cl)c3)C2=O)c(F)c1 (configuration not stated) | > 1000 | 380 nM | > 1000 |  |  |  |  |  |  |
| COC(=O)CN(C1CCCN(c2ccc(-n3ccnc3C[N+](C)(C)CC(=O)OC)cc2F)C1=O)S(=O)(=O)c1ccc2cc(Cl)ccc2c1 (configuration not stated) | > 1000 | 0.21 nM | > 1000 | 12 µM |  |  |  |  |  |
| CS(=O)(=O)c1ccccc1-c1ccc(N2CCCC(NS(=O)(=O)c3ccc(C#N)cc3)C2=O)c(F)c1 (configuration not stated) | > 1000 | 420 nM | > 1000 |  |  |  |  |  |  |
| CNC(=O)CN(C1CCCN(c2ccc(-n3ccccc3=O)cc2F)C1=O)S(=O)(=O)c1cc2ccc(Cl)nc2s1 (configuration not stated) | > 1000 | 0.037 nM | > 1000 | 4.2 µM |  |  |  | 0.1 ×10⁻⁶ cm/s |  |

| SMILES | Selectivity ratio [1] | Ki (Coagulation factor X) | Selectivity ratio [2] | PT (Plasma) | half-life [3] | bioavailability [4] | clearance [5] | Papp [6] | Selectivity ratio [7] |
| --- | --- | --- | --- | --- | --- | --- | --- | --- | --- |
| CS(=O)(=O)c1ccccc1-c1ccc(N2CCCC(NS(=O)(=O)c3cc(Cl)ccc3Cl)C2=O)c(F)c1 (configuration not stated) | > 1000 | 650 nM | > 1000 |  |  |  |  |  |  |
| CS(=O)(=O)c1ccccc1-c1ccc(N2CCCC(NS(=O)(=O)c3cccc4ccc(Cl)cc34)C2=O)c(F)c1 (configuration not stated) | > 1000 | 18 nM | > 1000 |  |  |  |  |  |  |
| CS(=O)(=O)c1ccccc1-c1ccc(N2CCCC(NS(=O)(=O)c3ccc(N)nc3)C2=O)c(F)c1 (configuration not stated) | > 1000 | 260 nM | > 1000 |  |  |  |  |  |  |
| COC(=O)C[N+](C)(C)Cc1nccn1-c1ccc(N2CCCC(NS(=O)(=O)c3ccc4cc(Cl)ccc4c3)C2=O)c(F)c1 (configuration not stated) | > 1000 | 0.35 nM | > 1000 | 13 µM |  |  |  |  |  |
| NC(=O)CN(C1CCCN(c2ccc(-n3ccccc3=O)cc2)C1=O)S(=O)(=O)c1cc2ccc(Cl)nc2s1 (configuration not stated) | > 1000 | 0.1 nM | > 1000 | 4.8 µM |  |  |  |  |  |
| O=C1C(NS(=O)(=O)c2cc3ccc(Cl)nc3s2)CCCN1c1ccc(-n2ccccc2=O)cc1 (configuration not stated) | > 1000 | 0.05 nM | > 1000 | 15 µM |  |  |  | 2 ×10⁻⁶ cm/s |  |
| O=C1C(NS(=O)(=O)c2ccc3cc(Cl)ccc3c2)CCCN1c1ccc(-c2ccncc2)cc1F (configuration not stated) | > 1000 | 28 nM | > 1000 |  |  |  |  |  |  |
| CN(C)CCN(C)C(=O)CN(C1CCCN(c2ccc(-n3ccccc3=O)cc2F)C1=O)S(=O)(=O)c1cc2ccc(Cl)nc2s1 (configuration not stated) | > 1000 | 0.013 nM | > 1000 | 2.1 µM |  |  |  |  |  |
| O=C1C(NS(=O)(=O)c2ccc3cc(Cl)ccc3c2)CCCN1c1ccc(-n2ccccc2=O)cc1F (configuration not stated) | > 1000 | 0.11 nM | > 1000 | 35 µM |  |  |  |  |  |
| O=C(O)CN(C1CCCN(c2ccc(-n3ccccc3=O)cc2)C1=O)S(=O)(=O)c1cc2ccc(Cl)nc2s1 (configuration not stated) | > 1000 | 0.13 nM | > 1000 | 16 µM |  |  |  |  |  |
| CS(=O)(=O)c1ccccc1-c1ccc(N2CCCC(NS(=O)(=O)c3cnc4ccccc4c3)C2=O)c(F)c1 (configuration not stated) | > 1000 | 28 nM | > 1000 |  |  |  |  |  |  |
| CS(=O)(=O)c1ccccc1-c1ccc(N2CCCC(NS(=O)(=O)c3ccc4ncccc4c3)C2=O)c(F)c1 (configuration not stated) | > 1000 | 73 nM | > 1000 |  |  |  |  |  |  |
| CCc1ccc(S(=O)(=O)NC2CCCN(c3ccc(-c4ccccc4S(C)(=O)=O)cc3F)C2=O)cc1 (configuration not stated) | > 1000 | 78 nM | > 1000 |  |  |  |  |  |  |
| CN(C)CCN(C)C(=O)CN(C1CCCN(c2ccc(N3CCCCC3=O)cc2F)C1=O)S(=O)(=O)c1ccc2cc(Cl)ccc2c1 (configuration not stated) | > 1000 | 1.7 nM | > 1000 | 12 µM |  |  |  |  |  |
| CS(=O)(=O)c1ccccc1-c1ccc(N2CCCC(NS(=O)(=O)c3cc(Cl)cc(Cl)c3)C2=O)c(F)c1 (configuration not stated) | > 1000 | 730 nM | > 1000 |  |  |  |  |  |  |
| COc1ccc(NC2CCCN(c3ccc(-c4ccccc4S(C)(=O)=O)cc3F)C2=O)cc1 (configuration not stated) | > 1000 | 450 nM | > 1000 |  |  |  |  |  |  |
| CS(=O)(=O)c1ccccc1-c1ccc(N2CCCC(NS(=O)(=O)c3ccc4onc(N)c4c3)C2=O)c(F)c1 (configuration not stated) | > 1000 | 19 nM | > 1000 |  |  |  |  |  |  |
| CS(=O)(=O)c1ccccc1-c1ccc(N2CCCC(N(CCCO)S(=O)(=O)c3ccc4cc(Cl)ccc4c3)C2=O)c(F)c1 (configuration not stated) | > 1000 | 2.3 nM | > 1000 | 208 µM |  |  |  |  |  |
| COc1ccc(OC2CCCN(c3ccc(-c4ccccc4S(C)(=O)=O)cc3F)C2=O)cc1 (configuration not stated) | > 1000 | 200 nM | > 1000 |  |  |  |  |  | > 1000 |
| CS(=O)(=O)c1ccccc1-c1ccc(N2CCCC(NS(=O)(=O)c3cccc4cc(Cl)ccc34)C2=O)c(F)c1 (configuration not stated) | > 1000 | 2.2 nM | > 1000 | 102 µM |  |  |  |  |  |
| CS(=O)(=O)c1ccccc1-c1ccc(N2CCCC(NS(=O)(=O)c3cccnc3)C2=O)c(F)c1 (configuration not stated) | > 1000 | 2600 nM | > 1000 |  |  |  |  |  |  |
| CS(=O)(=O)c1ccccc1-c1ccc(N2CCCC(NS(=O)(=O)c3ccc(F)cc3)C2=O)c(F)c1 (configuration not stated) | > 1000 | 44.5 nM | > 1000 |  |  |  |  |  |  |
| O=C1C(NS(=O)(=O)c2ccc3cc(Cl)ccc3c2)CCCN1c1ccc(N2CCCCC2)cc1F (configuration not stated) | > 1000 | 16 nM | > 1000 |  |  |  |  |  |  |

Source: ChEMBL document CHEMBL1143881, “Sulfonamidolactam inhibitors of coagulation factor Xa” (Bioorg Med Chem Lett, 2008)
